Measurements reported in paper PMC4926610 (Journal of natural products, 2016).
“Also recorded” adds a separate entry of the source.

Assays:
chaperonin GroEL = chaperonin GroEL (Escherichia coli, UniProt P0A6F5); assay: Malachite green ATPase assay, GroEL; format: biochemical
[1] = target: type I AAA+ chaperone ClpX (Escherichia coli, UniProt P0A6H1); assay: Malachite green ATPase assay, ClpX; format: biochemical
p97-cys0 = p97-cys0 (Homo sapiens, UniProt P55072); assay: Malachite green ATPase assay, cysteineless p97; format: biochemical; conditions: Figure 6A
p97-cys0, sequence (P55072 2-806): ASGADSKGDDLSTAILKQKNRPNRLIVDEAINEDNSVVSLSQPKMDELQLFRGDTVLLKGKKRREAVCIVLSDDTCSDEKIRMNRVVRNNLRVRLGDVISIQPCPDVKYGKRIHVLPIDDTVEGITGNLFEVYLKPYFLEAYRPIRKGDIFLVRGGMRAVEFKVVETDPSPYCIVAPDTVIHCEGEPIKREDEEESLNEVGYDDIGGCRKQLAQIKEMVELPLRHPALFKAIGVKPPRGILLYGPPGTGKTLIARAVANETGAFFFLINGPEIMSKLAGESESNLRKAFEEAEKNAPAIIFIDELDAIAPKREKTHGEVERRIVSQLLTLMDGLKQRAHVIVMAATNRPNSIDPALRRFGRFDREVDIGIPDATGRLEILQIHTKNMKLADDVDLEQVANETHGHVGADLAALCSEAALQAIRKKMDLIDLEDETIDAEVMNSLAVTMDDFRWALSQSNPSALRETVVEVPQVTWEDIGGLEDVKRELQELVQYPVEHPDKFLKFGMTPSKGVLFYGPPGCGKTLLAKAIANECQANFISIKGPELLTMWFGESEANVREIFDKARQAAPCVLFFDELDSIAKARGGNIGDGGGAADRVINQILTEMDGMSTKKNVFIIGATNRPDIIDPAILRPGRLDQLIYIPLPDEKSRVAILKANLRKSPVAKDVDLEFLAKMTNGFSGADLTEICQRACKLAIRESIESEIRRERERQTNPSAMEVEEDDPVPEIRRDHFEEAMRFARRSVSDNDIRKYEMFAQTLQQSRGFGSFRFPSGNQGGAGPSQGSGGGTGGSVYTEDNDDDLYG

[2] = tested on: HEK293 cells stably expressing Ub^G76 VGFP; assay: Ub^G76 VGFP ubiquitin fusion degradation; format: cell-based, human; conditions: 10.0, 20.0 and 50.0 μM
Procedure, shortened: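 Stable reporter HEK293 lines seeded at 2 × 10^6 cells in phenol-red free DMEM plus 10% FBS, grown 18 h at 37 °C under 5% CO2. Then treated with 10.0, 20.0 or 50.0 μM test compound (0.1% final DMSO). DMSO 0.1% negative control and MG132 10.0 μM positive control were included. GFP-positive cells counted by flow cytometry: 488 nm excitation, 530/30 emission, 10 000 events gated on FSC/SSC.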

p97 (wt-p97) = p97 (wt-p97) (Homo sapiens, UniProt P55072); assay: Malachite green assay for p97 ATPase activity; format: biochemical
p97 (wt-p97), sequence (P55072 whole entry): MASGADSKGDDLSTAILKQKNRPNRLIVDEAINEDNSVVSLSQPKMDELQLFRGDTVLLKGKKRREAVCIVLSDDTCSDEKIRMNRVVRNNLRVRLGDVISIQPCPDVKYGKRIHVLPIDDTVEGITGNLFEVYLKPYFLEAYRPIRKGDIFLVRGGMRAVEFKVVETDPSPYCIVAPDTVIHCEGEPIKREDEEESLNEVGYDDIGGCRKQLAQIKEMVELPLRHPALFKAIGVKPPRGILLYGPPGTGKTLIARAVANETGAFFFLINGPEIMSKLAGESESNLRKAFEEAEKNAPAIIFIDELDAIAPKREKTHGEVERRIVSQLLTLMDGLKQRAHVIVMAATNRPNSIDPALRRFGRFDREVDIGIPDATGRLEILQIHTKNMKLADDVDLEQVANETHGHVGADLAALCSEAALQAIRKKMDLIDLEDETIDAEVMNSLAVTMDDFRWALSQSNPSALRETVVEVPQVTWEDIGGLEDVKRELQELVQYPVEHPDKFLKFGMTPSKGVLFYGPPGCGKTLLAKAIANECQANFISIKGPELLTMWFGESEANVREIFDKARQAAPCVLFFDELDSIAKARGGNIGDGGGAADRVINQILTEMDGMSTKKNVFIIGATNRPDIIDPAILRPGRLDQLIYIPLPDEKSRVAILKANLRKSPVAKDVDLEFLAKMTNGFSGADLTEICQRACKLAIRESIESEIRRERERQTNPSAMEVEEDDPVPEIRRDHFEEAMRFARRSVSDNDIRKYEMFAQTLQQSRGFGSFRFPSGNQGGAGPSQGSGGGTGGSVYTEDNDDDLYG
Procedure, shortened: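 Hydrolysis started with 2.0 mM ATP at 37 °C. Aliquots taken at 2, 4, 6, 8 and 10 min were quenched in malachite green/ammonium molybdate/HCl/Tween 20 reagent. IC50 was taken from dose–response curves.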

p97-C209A = p97-C209A (Homo sapiens, UniProt P55072, C209A); assay: biochemical
p97-C209A, sequence (P55072 whole entry C209A): as the sequence (P55072 whole entry) above, with C209A counted along it

p97 = p97 (Homo sapiens, UniProt P55072); format: biochemical; conditions: 100.0 μM compound, 1.0 μM p97, 6 h at 21 °C, then dialysis; Figure 6B
p97, sequence (P55072 whole entry): as the sequence (P55072 whole entry) above
Procedure, shortened: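 Dialysed into assay buffer, fresh buffer 3 times every 2 h. ATPase started with 2.0 mM ATP; aliquots every 10 min up to 1 h into malachite green, citrate-quenched, OD660 converted to phosphate via standard curve, plotted against time.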

[3] = target: N-ethylmaleimide sensitive factor (NSF) (Homo sapiens, UniProt P46459); assay: Malachite green ATPase assay, NSF; format: biochemical
N-ethylmaleimide sensitive factor (NSF), sequence (P46459 whole entry, species assumed): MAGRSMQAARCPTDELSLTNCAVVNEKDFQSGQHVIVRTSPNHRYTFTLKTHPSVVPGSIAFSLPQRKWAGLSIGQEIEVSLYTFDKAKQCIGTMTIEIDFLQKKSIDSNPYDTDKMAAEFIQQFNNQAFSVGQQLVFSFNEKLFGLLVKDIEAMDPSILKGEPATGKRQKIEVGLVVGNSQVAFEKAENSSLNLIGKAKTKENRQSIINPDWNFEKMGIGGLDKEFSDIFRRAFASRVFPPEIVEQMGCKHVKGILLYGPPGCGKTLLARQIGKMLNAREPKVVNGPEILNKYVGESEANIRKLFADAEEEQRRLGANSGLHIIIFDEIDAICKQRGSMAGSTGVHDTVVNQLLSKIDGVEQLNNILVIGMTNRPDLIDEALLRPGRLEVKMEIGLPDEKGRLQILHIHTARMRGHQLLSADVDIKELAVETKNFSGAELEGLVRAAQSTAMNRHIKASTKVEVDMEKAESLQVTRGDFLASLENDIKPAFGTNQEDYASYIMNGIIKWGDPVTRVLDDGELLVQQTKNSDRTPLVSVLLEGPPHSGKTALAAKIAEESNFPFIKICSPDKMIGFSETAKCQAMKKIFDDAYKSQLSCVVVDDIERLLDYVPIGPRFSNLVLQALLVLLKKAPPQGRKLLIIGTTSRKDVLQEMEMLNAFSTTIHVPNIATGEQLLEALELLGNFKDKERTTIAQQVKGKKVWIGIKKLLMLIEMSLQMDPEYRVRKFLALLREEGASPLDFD

[4] = isolated from Rhodotorula glutinis T-110; cited from earlier work

type I AAA+ chaperone ClpX, sequence (P0A6H1 whole entry): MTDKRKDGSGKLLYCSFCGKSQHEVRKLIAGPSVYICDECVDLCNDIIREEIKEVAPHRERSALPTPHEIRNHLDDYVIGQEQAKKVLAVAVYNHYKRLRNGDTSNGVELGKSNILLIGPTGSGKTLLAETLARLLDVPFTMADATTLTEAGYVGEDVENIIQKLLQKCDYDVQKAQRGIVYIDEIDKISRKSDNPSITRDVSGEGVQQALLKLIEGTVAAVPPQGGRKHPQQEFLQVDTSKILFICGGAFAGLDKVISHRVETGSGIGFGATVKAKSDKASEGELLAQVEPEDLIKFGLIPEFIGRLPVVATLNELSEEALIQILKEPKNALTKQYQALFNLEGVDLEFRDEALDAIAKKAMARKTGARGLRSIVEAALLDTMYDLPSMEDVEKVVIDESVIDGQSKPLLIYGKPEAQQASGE
chaperonin GroEL, sequence (P0A6F5 whole entry): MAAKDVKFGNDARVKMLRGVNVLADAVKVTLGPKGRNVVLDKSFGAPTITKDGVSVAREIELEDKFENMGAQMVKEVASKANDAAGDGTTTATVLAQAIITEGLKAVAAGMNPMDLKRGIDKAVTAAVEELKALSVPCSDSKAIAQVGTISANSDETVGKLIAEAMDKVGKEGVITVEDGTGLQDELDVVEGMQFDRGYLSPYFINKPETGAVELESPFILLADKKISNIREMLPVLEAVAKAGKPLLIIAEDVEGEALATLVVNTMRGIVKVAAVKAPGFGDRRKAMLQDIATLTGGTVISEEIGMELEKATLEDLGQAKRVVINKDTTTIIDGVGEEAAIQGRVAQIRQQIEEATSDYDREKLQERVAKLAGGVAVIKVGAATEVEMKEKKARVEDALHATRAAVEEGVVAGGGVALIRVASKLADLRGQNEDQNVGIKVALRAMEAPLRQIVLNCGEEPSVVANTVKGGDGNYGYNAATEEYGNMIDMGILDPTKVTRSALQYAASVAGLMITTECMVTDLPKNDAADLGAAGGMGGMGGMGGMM

## C=C1OC(=O)C2(C1=O)[C@H](/C=C/C=C/CCC)C=C[C@@H](O)[C@@H]2O (mixture of isomers) [compound 2, oxaspirol B]
Chaperonin GroEL
  IC50: > 200 µM
[1]
  IC50: > 200 µM
p97-cys0
  activity against cysteine-less p97 variant Cys0 (in words): no activity
[2]
  rescue of Ub^G76 VGFP reporter (number of GFP positive cells by FACS): dose-dependent inhibition of GFP fluorescence loss; also recorded: rescued in the presence of 2 in a dose-dependent manner
p97 (wt-p97); data not shown
  effect of ATP concentration on IC50 of p97 inhibition: no effect
p97 (wt-p97); malachite green-based ATPase assay
  p97 ATPase inhibitory activity (in words): moderate; also recorded: showed activity
p97-C209A
  IC50: 18 ± 4.7 µM
p97
  inhibition of p97 ATPase after extensive dialysis (reversibility): No inhibition of p97 was evident after extensive dialysis; also recorded: p97 ATPase activity is restored
[3]
  IC50: > 200 µM

## C=C1OC(=O)[C@@]2(C1=O)[C@H](/C=C/C=C/CCC)C=C[C@@H](OC(C)=O)[C@@H]2OC(C)=O (single isomer, unassigned; isomer 5b) [5b, 9,10-Diacetyloxaspirol B Isomer 5b]
p97 (wt-p97)
  IC50: > 200 µM

## C=C1OC(=O)[C@]2(C1=O)[C@H](/C=C/C=C/CCC)C=C[C@@H](OC(C)=O)[C@@H]2OC(C)=O (single isomer, unassigned; isomer 5a) [5a, 9,10-Diacetyloxaspirol B Isomer 5a]
p97 (wt-p97)
  IC50: > 200 µM

## CCCC=CC=C[C@@H]1C=C[C@@H](O)[C@H](O)[C@]12C(=O)OC(C)[C@@H]2O (stereo partly drawn) [compound 1, (4R,5R,6R,9R,10R)-6-(hepta-1,3-dien)yl-4,9,10-trihydroxy-3-methyl-2-oxaspiro[4,5]dec-7-en-1-one]
[4]
  antibacterial activity (in words): weakly active

## C[C@H]1CCC/C=C/C(=O)c2c(O)cc(O)cc2CC(=O)O1 [dehydrocurvularin, reference compound]
p97
  inhibition of p97 ATPase after extensive dialysis (reversibility): continued inhibition even after extensive dialysis
